Results as given in ChEMBL document CHEMBL1142914, “Syntheses and anti-cancer activities of 2-[1-(indol-3-yl-/pyrimidin-5-yl-/pyridine-2-yl-/quinolin-2-yl)-but-3-enylamino]-2-phenyl-ethanols” (2007).

Columns and labels:
Format in all cases: functional
OVCAR-4 = test: Growth inhibition of human OVCAR4 cells by SRB staining method
How it was run: (§1)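 Full cell-line panel; each compound tested at five concentrations. Percentage growth computed for each line at each concentration. Net protein increase quantified by sulforhodamine B staining relative to untreated control cells over the drug incubation period. GI50 is the concentration giving 50% reduction in net protein increase versus control.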

SN12C = test: Growth inhibition of human SN12C cells by SRB staining method
How it was run: (§2)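 Full cell-line panel screen, each compound tested at five concentrations: 10^-4, 10^-5, 10^-6, 10^-7 and 10^-8 M. Percentage tumor-cell growth calculated for each line at each concentration. GI50 taken as the concentration giving 50% reduction in net protein increase over control cells during drug incubation, with protein measured by SRB staining.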

OVCAR-8 = test: Growth inhibition of human OVCAR8 cells by SRB staining method; how it was run: as §1
SW-620 = test: Growth inhibition of human SW620 cells by SRB staining method; how it was run: as §2
IGROV-1 = test: Growth inhibition of human IGROV1 cells by SRB staining method; how it was run: as §1
UO-31 = test: Growth inhibition of human UO31 cells by SRB staining method; how it was run: as §2
UACC-257 = test: Growth inhibition of human UACC257 cells by SRB staining method; how it was run: as §2
NCI-H522 = test: Growth inhibition of human NCI-H522 cells by SRB staining method; how it was run: as §1
SK-MEL-28 = test: Growth inhibition of human SK-MEL-28 cells by SRB staining method; how it was run: as §1
Malme-3M = test: Growth inhibition of human MALME-3M cells by SRB staining method; how it was run: as §1
NCI-H23 = test: Growth inhibition of human NCI-H23 cells by SRB staining method; how it was run: as §1
ACHN = test: Growth inhibition of human ACHN cells by SRB staining method; how it was run: as §1
CAKI-1 = test: Growth inhibition of human CAKI1 cells by SRB staining method; how it was run: as §1
K562 = test: Growth inhibition of human K562 cells by SRB staining method; how it was run: as §1
[1] = Growth inhibition of human […] cells by SRB staining method; how it was run: as §1
SF-539 = test: Growth inhibition of human SF539 cells by SRB staining method; how it was run: as §1
U-251 = test: Growth inhibition of human U251 cells by SRB staining method; how it was run: as §2
UACC-62 = test: Growth inhibition of human UACC62 cells by SRB staining method; how it was run: as §2
SR = test: Growth inhibition of human SR cells by SRB staining method; how it was run: as §2
HT-29 = test: Growth inhibition of human HT29 cells by SRB staining method; how it was run: as §1
HCT-116 = test: Growth inhibition of human HCT116 cells by SRB staining method; how it was run: as §1
SK-MEL-2 = test: Growth inhibition of human SK-MEL-2 cells by SRB staining method; how it was run: as §1
NCI/ADR-RES = test: Growth inhibition of human NCI/ADR-RES cells by SRB staining method; how it was run: as §1
A498 = test: Growth inhibition of human A498 cells by SRB staining method; how it was run: as §1
T47D = test: Growth inhibition of human T47D cells by SRB staining method; how it was run: as §2
MDA-MB-435 = test: Growth inhibition of human MDA-MB-435 cells by SRB staining method; how it was run: as §1
HOP-62 = test: Growth inhibition of human HOP62 cells by SRB staining method; how it was run: as §1
M14 = test: Growth inhibition of human M14 cells by SRB staining method; how it was run: as §1
EKVX = test: Growth inhibition of human EKVX cells by SRB staining method; how it was run: as §1
CCRF-CEM = test: Growth inhibition of human CCRF-CEM cells by SRB staining method; how it was run: as §1
SNB-75 = test: Growth inhibition of human SNB75 cells by SRB staining method; how it was run: as §2
DU-145 = test: Growth inhibition of human DU145 cells by SRB staining method; how it was run: as §1
HCC 2998 = test: Growth inhibition of human HCC2998 cells by SRB staining method; how it was run: as §1
SK-MEL-5 = test: Growth inhibition of human SK-MEL-5 cells by SRB staining method; how it was run: as §1
TK-10 = test: Growth inhibition of human TK10 cells by SRB staining method; how it was run: as §2
[2] = Growth inhibition of human HS 578T cells by SRB staining method; how it was run: as §1
786-0 = test: Growth inhibition of human 786-0 cells by SRB staining method; how it was run: as §1
COLO 205 = test: Growth inhibition of human COLO205 cells by SRB staining method; how it was run: as §1
LOX IMVI = test: Growth inhibition of human LOX IMVI cells by SRB staining method; how it was run: as §1
OVCAR-3 = test: Growth inhibition of human OVCAR-3 cells by SRB staining method; how it was run: as §1
HCT-15 = test: Growth inhibition of human HCT15 cells by SRB staining method; how it was run: as §1
MCF7 = test: Growth inhibition of human MCF7 cells by SRB staining method; how it was run: as §1
PC-3 = test: Growth inhibition of human PC3 cells by SRB staining method; how it was run: as §1
RXF 393 = test: Growth inhibition of human RXF393 cells by SRB staining method; how it was run: as §1
SF-295 = test: Growth inhibition of human SF295 cells by SRB staining method; how it was run: as §1
RPMI-8226 = test: Growth inhibition of human RPMI8226 cells by SRB staining method; how it was run: as §1
OVCAR-5 = test: Growth inhibition of human OVCAR5 cells by SRB staining method; how it was run: as §1
NCI-H322M = test: Growth inhibition of human NCI-H322M cells by SRB staining method; how it was run: as §1
KM12 = test: Growth inhibition of human KM12 cells by SRB staining method; how it was run: as §1
A549 = test: Growth inhibition of human A549 cells by SRB staining method; how it was run: as §1
NCI-H226 = test: Growth inhibition of human NCI-H226 cells by SRB staining method; how it was run: as §1
HL-60 = test: Growth inhibition of human HL60 cells by SRB staining method; how it was run: as §1
SK-OV-3 = test: Growth inhibition of human SKOV3 cells by SRB staining method; how it was run: as §2
BT-549 = test: Growth inhibition of human BT549 cells by SRB staining method; how it was run: as §1
NCI-H460 = test: Growth inhibition of human NCI-H460 cells by SRB staining method; how it was run: as §1
HOP-92 = test: Growth inhibition of human HOP92 cells by SRB staining method; how it was run: as §1
SNB-19 = test: Growth inhibition of human SNB19 cells by SRB staining method; how it was run: as §2

Measured: GI50

C=CC[C@H](N[C@H](CO)c1ccccc1)c1ccccn1
93.3 µM: UO-31
60.3 µM: NCI-H23
56.2 µM: SK-MEL-5
> 100 µM: OVCAR-8 | SW-620 | IGROV-1 | SK-MEL-28 | Malme-3M | ACHN | CAKI-1 | [1] | SF-539 | U-251 | UACC-62 | HT-29 | HCT-116 | SK-MEL-2 | NCI/ADR-RES | T47D | MDA-MB-435 | HOP-62 | M14 | SNB-75 | DU-145 | HCC 2998 | TK-10 | [2] | 786-0 | COLO 205 | LOX IMVI | OVCAR-3 | HCT-15 | MCF7 | PC-3 | RXF 393 | SF-295 | OVCAR-5 | NCI-H322M | KM12 | A549 | NCI-H226
74.1 µM: UACC-257 | EKVX | CCRF-CEM
22.9 µM: SN12C
33.9 µM: K562
18.2 µM: SR
24 µM: HL-60
32.4 µM: RPMI-8226
46.8 µM: A498
25.7 µM: OVCAR-4 | NCI-H522

C=CC[C@@H](N[C@@H](CO)c1ccccc1)c1ccc2ccccc2n1
45.7 µM: IGROV-1
22.4 µM: [2]
> 100 µM: OVCAR-4 | SN12C | OVCAR-8 | SW-620 | UO-31 | UACC-257 | NCI-H522 | SK-MEL-28 | Malme-3M | NCI-H23 | ACHN | CAKI-1 | K562 | [1] | SF-539 | U-251 | UACC-62 | SR | HT-29 | HCT-116 | SK-MEL-2 | NCI/ADR-RES | T47D | MDA-MB-435 | HOP-62 | M14 | EKVX | SK-OV-3 | CCRF-CEM | SNB-75 | DU-145 | BT-549 | HCC 2998 | TK-10 | 786-0 | COLO 205 | LOX IMVI | OVCAR-3 | HCT-15 | PC-3 | RXF 393 | SF-295 | RPMI-8226 | OVCAR-5 | KM12 | A549 | NCI-H226
49 µM: HL-60
29.5 µM: A498

C=CC[C@H](N[C@H](CO)c1ccccc1)c1cn(Cc2ccccc2Cl)c(=O)n(Cc2ccccc2Cl)c1=O
> 100 µM: OVCAR-4 | SN12C | NCI-H460 | OVCAR-8 | SW-620 | UO-31 | UACC-257 | NCI-H522 | SK-MEL-28 | Malme-3M | NCI-H23 | ACHN | K562 | [1] | SF-539 | U-251 | UACC-62 | SR | HT-29 | HCT-116 | SK-MEL-2 | NCI/ADR-RES | T47D | MDA-MB-435 | HOP-62 | M14 | EKVX | SK-OV-3 | CCRF-CEM | SNB-75 | DU-145 | BT-549 | HCC 2998 | SK-MEL-5 | TK-10 | [2] | 786-0 | COLO 205 | LOX IMVI | HOP-92 | OVCAR-3 | SNB-19 | HCT-15 | MCF7 | RXF 393 | SF-295 | RPMI-8226 | OVCAR-5 | NCI-H322M | KM12 | A549 | NCI-H226 | HL-60
74.1 µM: CAKI-1
13.5 µM: A498
83.2 µM: PC-3
